Test results taken from paper PMC7017397 (ACS Omega, 2020).

Legend:
Assay type in all cases: in vivo, C57BL/6J mice
[1] = Plasma pharmacokinetics after a single 1 mg/kg dose; conditions: for AUC / MRT last / k el: C57BL/6J, mouse, 1 mg/kg
In short: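 Male C57BL/6J mice (10–12 weeks; n = 4 per time point) under i.p. zolazepam 50 mg/kg plus xylazine 12 mg/kg received 1 mg/kg in 5% dextrose (37 °C) by tail-vein i.v., s.c., i.p. or gavage. Terminal cardiac-puncture blood was taken into EDTA at 2.5–90 min. Plasma was spiked with internal standard, acetonitrile-deproteinized and measured by LC–MS/MS. Mean levels were fitted two-compartmentally, with AUC by linear trapezoidal rule.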

[2] = Brain pharmacokinetics after a single 1 mg/kg dose; conditions: for Cmax / MRT last / Tmax / k el: C57BL/6J, mouse, 1 mg/kg; for brain drug targeting efficiency: from zero-infinity predicted AUC values
In short: (§1)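 Anaesthetized (zolazepam/xylazine i.p.) male C57BL/6J mice, n = 4 per time point, were dosed 1 mg/kg by i.v., s.c., i.p. or gavage. At 2.5–90 min, after cardiac blood sampling, they were transcardially perfused with saline. Brain and spinal cord were homogenized in equal weight-volume water, spiked with internal standard, deproteinized 1:3 with cold acetonitrile and quantified by LC–MS/MS. Per-time-point means were fitted with a two-compartment model.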

[3] = Spinal cord pharmacokinetics after a single 1 mg/kg dose; conditions: for Cmax / MRT last / Tmax / k el: C57BL/6J, mouse, 1 mg/kg; for spinal cord drug targeting efficiency: from zero-infinity predicted AUC values
In short: as §1

[4] = brain, i.p. 1 mg/kg single dose
[5] = brain, i.v. 1 mg/kg single dose
[6] = brain, p.o. 1 mg/kg single dose
[7] = brain, s.c. 1 mg/kg single dose
[8] = spinal cord, i.p. 1 mg/kg single dose
[9] = spinal cord, i.v. 1 mg/kg single dose
[10] = spinal cord, p.o. 1 mg/kg single dose
[11] = spinal cord, s.c. 1 mg/kg single dose

CC(=O)N[C@@H](Cc1ccccc1)C(=O)N[C@H]1CCCNC(=O)[C@H](CCCNC(=N)N)NC(=O)[C@H](Cc2c[nH]c3ccccc23)NC(=O)[C@@H](CC2CCCCC2)NC(=O)[C@@H]2CCCN2C1=O [PMX53, Ac-Phe-[Orn-Pro-dCha-Trp-Arg]]
AUC ([1]; ip): 1800 ng·h/mL
MRT last ([1]; ip): 27.4 min
k el ([1]; ip): 0.00114 s⁻¹
AUC ([1]; iv): 2510 ng·h/mL
MRT last ([1]; iv): 13.2 min
k el ([1]; iv): 0.00193 s⁻¹
AUC ([1]; po): 227 ng·h/mL
MRT last ([1]; po): 32.6 min
k el ([1]; po): 0.000711 s⁻¹
AUC ([1]; sc): 2240 ng·h/mL
MRT last ([1]; sc): 38.8 min
k el ([1]; sc): 0.000592 s⁻¹
Alpha (hybrid first-order rate constant, distribution phase) ([1]; i.p. 1 mg/kg single dose): 0.07 min⁻¹
Beta (hybrid first-order rate constant, elimination phase) ([1]; i.p. 1 mg/kg single dose): 0.03 min⁻¹
CLD2_F (apparent total clearance of the drug from plasma after administration) ([1]; i.p. 1 mg/kg single dose): <0.01 µL/min
CL_F (apparent total body clearance of the drug from plasma) ([1]; i.p. 1 mg/kg single dose): 0.16 µL/min
K01 (absorption rate constant) ([1]; i.p. 1 mg/kg single dose): 4.29 h⁻¹
K12 (distribution rate constant) ([1]; i.p. 1 mg/kg single dose): <0.001 h⁻¹
K21 (redistribution rate constant) ([1]; i.p. 1 mg/kg single dose): 2.00 h⁻¹
V1_F (apparent volume of central compartment) ([1]; i.p. 1 mg/kg single dose): <0.01 mL
V2_F (apparent volume of peripheral compartment) ([1]; i.p. 1 mg/kg single dose): <0.01 mL
Alpha (hybrid first-order rate constant, distribution phase) ([1]; i.v. 1 mg/kg single dose): 0.20 min⁻¹
Beta (hybrid first-order rate constant, elimination phase) ([1]; i.v. 1 mg/kg single dose): 0.05 min⁻¹
CLD2_F (apparent total clearance of the drug from plasma after administration) ([1]; i.v. 1 mg/kg single dose): 84.57 µL/min
CL_F (apparent total body clearance of the drug from plasma) ([1]; i.v. 1 mg/kg single dose): 199.16 µL/min
K12 (distribution rate constant) ([1]; i.v. 1 mg/kg single dose): 2.95 h⁻¹
K21 (redistribution rate constant) ([1]; i.v. 1 mg/kg single dose): 4.85 h⁻¹
V1_F (apparent volume of central compartment) ([1]; i.v. 1 mg/kg single dose): 1.72 mL
V2_F (apparent volume of peripheral compartment) ([1]; i.v. 1 mg/kg single dose): 1.05 mL
Alpha (hybrid first-order rate constant, distribution phase) ([1]; p.o. 1 mg/kg single dose): 0.04 min⁻¹
Beta (hybrid first-order rate constant, elimination phase) ([1]; p.o. 1 mg/kg single dose): 0.04 min⁻¹
CLD2_F (apparent total clearance of the drug from plasma after administration) ([1]; p.o. 1 mg/kg single dose): <0.01 µL/min
CL_F (apparent total body clearance of the drug from plasma) ([1]; p.o. 1 mg/kg single dose): 2.01 µL/min
K01 (absorption rate constant) ([1]; p.o. 1 mg/kg single dose): 2.92 h⁻¹
K12 (distribution rate constant) ([1]; p.o. 1 mg/kg single dose): <0.001 h⁻¹
K21 (redistribution rate constant) ([1]; p.o. 1 mg/kg single dose): 2.58 h⁻¹
V1_F (apparent volume of central compartment) ([1]; p.o. 1 mg/kg single dose): 0.05 mL
V2_F (apparent volume of peripheral compartment) ([1]; p.o. 1 mg/kg single dose): <0.01 mL
Alpha (hybrid first-order rate constant, distribution phase) ([1]; s.c. 1 mg/kg single dose): 0.04 min⁻¹
Beta (hybrid first-order rate constant, elimination phase) ([1]; s.c. 1 mg/kg single dose): 0.04 min⁻¹
CLD2_F (apparent total clearance of the drug from plasma after administration) ([1]; s.c. 1 mg/kg single dose): <0.01 µL/min
CL_F (apparent total body clearance of the drug from plasma) ([1]; s.c. 1 mg/kg single dose): 0.11 µL/min
K01 (absorption rate constant) ([1]; s.c. 1 mg/kg single dose): 2.28 h⁻¹
K12 (distribution rate constant) ([1]; s.c. 1 mg/kg single dose): <0.001 h⁻¹
K21 (redistribution rate constant) ([1]; s.c. 1 mg/kg single dose): 2.14 h⁻¹
V1_F (apparent volume of central compartment) ([1]; s.c. 1 mg/kg single dose): <0.01 mL
V2_F (apparent volume of peripheral compartment) ([1]; s.c. 1 mg/kg single dose): <0.01 mL
Cmax ([2]; brain, ip): 48.1 ng/g
MRT last ([2]; brain, ip): 40.8 min
Tmax ([2]; brain, ip): 10.4 min
k el ([2]; brain, ip): 0.0002 s⁻¹
Cmax ([2]; brain, iv): 74.1 ng/g
MRT last ([2]; brain, iv): 42 min
k el ([2]; brain, iv): 0.0001 s⁻¹
Cmax ([2]; brain, po): 77 ng/g
MRT last ([2]; brain, po): 40.8 min
Tmax ([2]; brain, po): 14.9 min
k el ([2]; brain, po): 0.000122 s⁻¹
Cmax ([2]; brain, sc): 120 ng/g
MRT last ([2]; brain, sc): 42 min
Tmax ([2]; brain, sc): 19.9 min
k el ([2]; brain, sc): 0.000189 s⁻¹
Alpha (hybrid first-order rate constant, distribution phase) [2, 4]: 9.22 h⁻¹
Beta (hybrid first-order rate constant, elimination phase) [2, 4]: 0.30 h⁻¹
CLD2_F (apparent total clearance of the drug after administration) [2, 4]: 25.61 ng/(min ng/g)
CL_F (apparent total body clearance of the drug) [2, 4]: 3.77 ng/(min ng/g)
K01 (absorption rate constant) [2, 4]: 9.06 h⁻¹
K12 (distribution rate constant) [2, 4]: 4.92 h⁻¹
K21 (redistribution rate constant) [2, 4]: 3.87 h⁻¹
V1_F (apparent volume of central compartment) [2, 4]: 0.31 μg/(ng/g)
V2_F (apparent volume of peripheral compartment) [2, 4]: 0.40 μg/(ng/g)
Alpha (hybrid first-order rate constant, distribution phase) [2, 5]: 35.52 h⁻¹
Beta (hybrid first-order rate constant, elimination phase) [2, 5]: 0.20 h⁻¹
CLD2_F (apparent total clearance of the drug after administration) [2, 5]: 107.59 ng/(min ng/g)
CL_F (apparent total body clearance of the drug) [2, 5]: 2.43 ng/(min ng/g)
K12 (distribution rate constant) [2, 5]: 15.95 h⁻¹
K21 (redistribution rate constant) [2, 5]: 19.41 h⁻¹
V1_F (apparent volume of central compartment) [2, 5]: 0.40 μg/(ng/g)
V2_F (apparent volume of peripheral compartment) [2, 5]: 0.33 μg/(ng/g)
Vss (apparent volume of distribution at a steady state) [2, 5]: 0.74 μg/(ng/g)
Alpha (hybrid first-order rate constant, distribution phase) [2, 6]: 1.68 h⁻¹
Beta (hybrid first-order rate constant, elimination phase) [2, 6]: 0.26 h⁻¹
CLD2_F (apparent total clearance of the drug after administration) [2, 6]: 2.68 ng/(min ng/g)
CL_F (apparent total body clearance of the drug) [2, 6]: 2.28 ng/(min ng/g)
K01 (absorption rate constant) [2, 6]: 11.20 h⁻¹
K12 (distribution rate constant) [2, 6]: 0.51 h⁻¹
K21 (redistribution rate constant) [2, 6]: 0.99 h⁻¹
V1_F (apparent volume of central compartment) [2, 6]: 0.31 μg/(ng/g)
V2_F (apparent volume of peripheral compartment) [2, 6]: 0.16 μg/(ng/g)
Alpha (hybrid first-order rate constant, distribution phase) [2, 7]: 3.48 h⁻¹
Beta (hybrid first-order rate constant, elimination phase) [2, 7]: 0.41 h⁻¹
CLD2_F (apparent total clearance of the drug after administration) [2, 7]: 2.91 ng/(min ng/g)
CL_F (apparent total body clearance of the drug) [2, 7]: 1.75 ng/(min ng/g)
K01 (absorption rate constant) [2, 7]: 5.81 h⁻¹
K12 (distribution rate constant) [2, 7]: 1.13 h⁻¹
K21 (redistribution rate constant) [2, 7]: 2.07 h⁻¹
V1_F (apparent volume of central compartment) [2, 7]: 0.15 μg/(ng/g)
V2_F (apparent volume of peripheral compartment) [2, 7]: 0.08 μg/(ng/g)
brain drug targeting efficiency ([2]; i.p. 1 mg/kg): 0.71
brain drug targeting efficiency ([2]; p.o. 1 mg/kg): 8.21
brain drug targeting efficiency ([2]; s.c. 1 mg/kg): 1.37
Cmax ([3]; spinal cord, ip): 71.3 ng/g
MRT last ([3]; spinal cord, ip): 37.2 min
Tmax ([3]; spinal cord, ip): 11.9 min
k el ([3]; spinal cord, ip): 0.000242 s⁻¹
Cmax ([3]; spinal cord, iv): 130 ng/g
MRT last ([3]; spinal cord, iv): 41.4 min
k el ([3]; spinal cord, iv): 0.000111 s⁻¹
Cmax ([3]; spinal cord, po): 75.9 ng/g
MRT last ([3]; spinal cord, po): 40.8 min
Tmax ([3]; spinal cord, po): 14.9 min
k el ([3]; spinal cord, po): 0.000122 s⁻¹
Cmax ([3]; spinal cord, sc): 96.6 ng/g
MRT last ([3]; spinal cord, sc): 38.4 min
Tmax ([3]; spinal cord, sc): 23.1 min
k el ([3]; spinal cord, sc): 0.000519 s⁻¹
spinal cord drug targeting efficiency ([3]; i.p. 1 mg/kg): 0.63
spinal cord drug targeting efficiency ([3]; p.o. 1 mg/kg): 4.42
spinal cord drug targeting efficiency ([3]; s.c. 1 mg/kg): 0.77
Alpha (hybrid first-order rate constant, distribution phase) [3, 8]: 0.87 h⁻¹
Beta (hybrid first-order rate constant, elimination phase) [3, 8]: 0.19 h⁻¹
CLD2_F (apparent total clearance of the drug after administration) [3, 8]: 0.01 ng/(min ng/g)
CL_F (apparent total body clearance of the drug) [3, 8]: 5.15 ng/(min ng/g)
K01 (absorption rate constant) [3, 8]: 15.39 h⁻¹
K12 (distribution rate constant) [3, 8]: <0.01 h⁻¹
K21 (redistribution rate constant) [3, 8]: 0.19 h⁻¹
V1_F (apparent volume of central compartment) [3, 8]: 0.35 μg/(ng/g)
V2_F (apparent volume of peripheral compartment) [3, 8]: <0.01 μg/(ng/g)
Alpha (hybrid first-order rate constant, distribution phase) [3, 9]: 26.36 h⁻¹
Beta (hybrid first-order rate constant, elimination phase) [3, 9]: 0.27 h⁻¹
CLD2_F (apparent total clearance of the drug after administration) [3, 9]: 30.58 ng/(min ng/g)
CL_F (apparent total body clearance of the drug) [3, 9]: 1.52 ng/(min ng/g)
K12 (distribution rate constant) [3, 9]: 7.94 h⁻¹
K21 (redistribution rate constant) [3, 9]: 18.30 h⁻¹
V1_F (apparent volume of central compartment) [3, 9]: 0.23 μg/(ng/g)
V2_F (apparent volume of peripheral compartment) [3, 9]: 0.10 μg/(ng/g)
Vss (apparent volume of distribution at a steady state) [3, 9]: 0.33 μg/(ng/g)
Alpha (hybrid first-order rate constant, distribution phase) [3, 10]: 1.69 h⁻¹
Beta (hybrid first-order rate constant, elimination phase) [3, 10]: 0.26 h⁻¹
CLD2_F (apparent total clearance of the drug after administration) [3, 10]: 2.71 ng/(min ng/g)
CL_F (apparent total body clearance of the drug) [3, 10]: 2.33 ng/(min ng/g)
K01 (absorption rate constant) [3, 10]: 11.20 h⁻¹
K12 (distribution rate constant) [3, 10]: 0.51 h⁻¹
K21 (redistribution rate constant) [3, 10]: 1.00 h⁻¹
V1_F (apparent volume of central compartment) [3, 10]: 0.32 μg/(ng/g)
V2_F (apparent volume of peripheral compartment) [3, 10]: 0.16 μg/(ng/g)
Alpha (hybrid first-order rate constant, distribution phase) [3, 11]: 2.66 h⁻¹
Beta (hybrid first-order rate constant, elimination phase) [3, 11]: 0.22 h⁻¹
CLD2_F (apparent total clearance of the drug after administration) [3, 11]: 1.36 ng/(min ng/g)
CL_F (apparent total body clearance of the drug) [3, 11]: 3.68 ng/(min ng/g)
K01 (absorption rate constant) [3, 11]: 2.70 h⁻¹
K12 (distribution rate constant) [3, 11]: 0.69 h⁻¹
K21 (redistribution rate constant) [3, 11]: 0.32 h⁻¹
V1_F (apparent volume of central compartment) [3, 11]: 0.12 μg/(ng/g)
V2_F (apparent volume of peripheral compartment) [3, 11]: 0.26 μg/(ng/g)
